This note sets out measurements from ChEMBL document CHEMBL3758175, “Bis-isatin hydrazones with novel linkers: Synthesis and biological evaluation as cytotoxic agents” (Eur J Med Chem, 2016).

Assay [1] deals with HepG2. Put plainly: Cytotoxicity against human HepG2 cells assessed as cell viability after 24 hrs by crystal violet staining assay. The class given is functional, cell-based. The settings on record: HepG2, 24 h. In a few lines:
(§1)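 Cells were kept as monolayers in RPMI-1640 with 10% heat-inactivated FCS and 50 µg/ml gentamycin at 37 °C under 5% CO2. They were seeded at 3,000 cells/well and, 24 h later, washed with PBS (pH 7.2). Ten dilutions in fresh medium were added for 24 h at 37 °C, with a 1% DMSO vehicle control. Survivors were stained with crystal violet, lysed with 33% acetic acid and read at 490 nm against untreated cells. IC50 was taken from graphic plots; mean of at least three experiments.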

A short description of assay [2]: Cytotoxicity against human HCT116 cells assessed as cell viability after 24 hrs by crystal violet staining assay. The class given is functional, cell-based. To be noted: HCT-116, 24 h. In a few lines: as §1
Assay [3] has as its system MCF7. Put plainly: Cytotoxicity against human MCF7 cells assessed as cell viability after 24 hrs by crystal violet staining assay. The class given is functional, cell-based. To be noted: MCF7, 24 h.
Assay [4] deals with MCF7. Nature of the assay: Cytotoxicity against human MCF7 cells assessed as growth inhibition after 72 hrs by Sulforhodamine B colorimetric assay. The class given is functional, cell-based. The settings on record: MCF7, 72 h. On the technique in general: The SRB assay estimates cell density from bound dye.
Assay [5] has as its system MCF7. Nature of the assay: Cell cycle arrest in human MCF7 cells assessed as decrease in cell level at G0/G1 phase at IC50 after 24 hrs by flow cytometric analysis relative to control. Also on record: scale not given: the % may be the effect or the level left. The class given is functional. For orientation: In flow cytometry, cells or beads pass a laser one at a time.

In assay [6] the test system is MCF7. Put plainly: Cell cycle arrest in human MCF7 cells assessed as accumulation at pre-G phase at IC50 after 24 hrs by flow cytometric analysis relative to control. The format is functional.
Assay [7] concerns MCF7. Put plainly: Induction of apoptosis in human MCF7 cells assessed as late apoptotic cells at IC50 after 24 hrs by annexin V-FITC/propidium iodide staining based flow cytometry relative to control. The class given is functional.
Assay [8] concerns MCF7. Put plainly: Induction of apoptosis in human MCF7 cells assessed as necrotic cells at IC50 after 24 hrs by annexin V-FITC/propidium iodide staining based flow cytometry relative to control. The class given is functional.
The test system of assay [9] is MCF7. Put plainly: Induction of apoptosis in human MCF7 cells assessed as viable cells at IC50 after 24 hrs by annexin V-FITC/propidium iodide staining based flow cytometry (reference value: 96.3%). The class given is functional.
Assay [10] concerns MCF7. Put plainly: Induction of apoptosis in human MCF7 cells at IC50 after 24 hrs by annexin V-FITC/propidium iodide staining based flow cytometry relative to control. The format is functional.
Assay [11] relates to MCF7. Nature of the assay: Cell cycle arrest in human MCF7 cells assessed as accumulation at G2/M phase at IC50 after 24 hrs by flow cytometric analysis relative to control. The format is functional.
The test system of assay [12] is MCF7. Nature of the assay: Induction of apoptosis in human MCF7 cells assessed as early apoptotic cells at IC50 after 24 hrs by annexin V-FITC/propidium iodide staining based flow cytometry (reference value: 3.70%). The class given is functional.
For assay [13], the target named is Cyclin-dependent kinase 2/cyclin E1 (Homo sapiens, UniProt P24941). Nature of the assay: Inhibition of GST-tagged recombinant human CDK2/cyclin E expressed in insect SF-9 cells after 10 mins by scintillation counting analysis in presence of [gamma-33P]-ATP. Also on record: species or system Sf9.
The test system of assay [14] is HepG2. Nature of the assay: Cytotoxicity against human HepG2 cells assessed as growth inhibition after 72 hrs by Sulforhodamine B colorimetric assay. To be noted: HepG2, 72 h. The format is functional, cell-based.
Assay [15] can be described thus: Cytotoxicity against human KBV1 cells assessed as cell survival after 72 hrs by MTT assay. To be noted: KB-V1, 72 h. The class given is functional, cell-based. (Tetrazolium dyes change colour on reduction, which living cells bring about.)
The nature of assay [16]: Cytotoxicity against human KB3-1 cells assessed as cell survival after 72 hrs by MTT assay. The settings on record: KB 3-1, 72 h. The format is functional, cell-based.
The test system of assay [17] is L1210. Put plainly: Cytotoxicity against mouse L1210 cells assessed as cell growth inhibition by MTT assay. The format is functional, cell-based.

The IC50 is the midpoint of a concentration-inhibition curve. Turning to `Cc1ccc2c(c1)/C(=N/NC(=O)c1c(C)c(C(=O)N/N=C3\C(=O)Nc4ccc(C)cc43)n(C)c1C)C(=O)N2`, the IC50 turned out to be 22.1 µM in assay [1], 38.6 µM in assay [2] and 29.9 µM in [3].
Taken in the same sequence, the figures for `O=C(N/N=C1\C(=O)Nc2ccc([N+](=O)[O-])cc21)C(=O)N/N=C1\C(=O)Nc2ccc([N+](=O)[O-])cc21` were 25.8 µM, 56.2 µM and 91.2 µM.
Turning to `Cc1[nH]c(C(=O)N/N=C2\C(=O)Nc3ccc(Br)cc32)c(C)c1C(=O)N/N=C1\C(=O)Nc2ccc(Br)cc21`, the values for the half-maximal inhibitory concentration (IC50) in [1], in [2] and in assay [3] were 32.4 µM, 37.3 µM and 36.7 µM, respectively.
As to `COc1ccc(-c2nc(N/N=C3\C(=O)Nc4ccc(Cl)cc43)c3ccccc3n2)cc1OC`, the IC50 in assay [4] is 2.1 µM.
On to `O=C1Nc2ccc([N+](=O)[O-])cc2/C1=N/NC(=O)c1cncc(C(=O)N/N=C2\C(=O)Nc3ccc([N+](=O)[O-])cc32)c1`, for which the IC50 in [1] was 75.9 µM; in assay [2], over 100 µM; in assay [3], 88.8 µM.
Taken in the same sequence, the figures for `O=C1Nc2ccc(F)cc2/C1=N/NC(=O)c1cncc(C(=O)N/N=C2\C(=O)Nc3ccc(F)cc32)c1` were 76.3 µM, 24.5 µM and 38 µM.
Taken in the same sequence, the figures for `Cc1ccc2c(c1)/C(=N/NC(=O)C(=O)N/N=C1\C(=O)Nc3ccc(C)cc31)C(=O)N2` were over 100 µM, over 100 µM and 55.9 µM.
With `COc1ccc2c(c1)/C(=N/NC(=O)c1c(C)c(C(=O)N/N=C3\C(=O)Nc4ccc(OC)cc43)n(C)c1C)C(=O)N2`, the Activity in assay [5] was 18.5%; in [7], 0.36%; in assay [8], 0.18%; in assay [9], 74.5%; in assay [12], 25%. In addition, the entries for the “fold change (FC)” value in [6], in [10] and in assay [11] were 5, 6.7 and 1.83, respectively. Also, the figures for the IC50 in [1], in [2] and in [3] were 6.99 µM, 3.31 µM and 1.84 µM, respectively.
With `O=C1Nc2ccc(Br)cc2/C1=N/NC(=O)c1cncc(C(=O)N/N=C2\C(=O)Nc3ccc(Br)cc32)c1`, the concentration for half-maximal inhibition (IC50) in assay [1] was determined as 30.1 µM; in assay [2], 23.7 µM; in assay [3] it was 34.5 µM.
For `COc1cccc2c1C(=O)c1c(O)c3c(c(O)c1C2=O)C[C@@](O)(C(=O)CO)C[C@@H]3O[C@H]1C[C@H](N)[C@H](O)[C@H](C)O1` [DOXORUBICIN], the IC50 was found to be 3.56 µM in assay [1] and 3.7 µM in assay [2].
Turning to `Cc1[nH]c(C(=O)N/N=C2\C(=O)Nc3ccccc32)c(C)c1C(=O)N/N=C1\C(=O)Nc2ccccc21`, the IC50 in assay [1] turned out to be 30.1 µM; in assay [2], 76.5 µM; in assay [3] it was 69.2 µM.
With `O=C1/C(=C2\Nc3ccccc3C2=O)Nc2ccccc21` [INDIGO], the half-maximal inhibitory concentration (IC50) in [13] stood at 1 µM.
`Cc1ccc2c(c1)/C(=N/NC(=O)c1[nH]c(C)c(C(=O)N/N=C3\C(=O)Nc4ccc(C)cc43)c1C)C(=O)N2`: the IC50 is over 100 µM in assay [1], 45.9 µM in assay [2] and 46.1 µM in [3].
On to `Cc1c(C(=O)N/N=C2\C(=O)Nc3ccccc32)c(C)n(C)c1C(=O)N/N=C1\C(=O)Nc2ccccc21`, for which the IC50 in assay [1], in [2] and in [3] was over 100 µM throughout.
`O=C(N/N=C1\C(=O)Nc2ccc(Br)cc21)C(=O)N/N=C1\C(=O)Nc2ccc(Br)cc21`: the IC50 in assay [1] came out at 77.8 µM; in assay [2], 98.7 µM; in [3], 91.9 µM.
Taken in the same sequence, the figures for `Cc1[nH]c(C(=O)N/N=C2\C(=O)Nc3ccc(F)cc32)c(C)c1C(=O)N/N=C1\C(=O)Nc2ccc(F)cc21` were 78.4 µM, 77 µM and 76.3 µM.
Taken in the same sequence, the figures for `COc1ccc2c(c1)/C(=N/NC(=O)c1[nH]c(C)c(C(=O)N/N=C3\C(=O)Nc4ccc(OC)cc43)c1C)C(=O)N2` were 83.5 µM, over 100 µM and 78.8 µM.
Taken in the same sequence, the figures for `O=C1Nc2ccccc2/C1=N/NC(=O)c1cncc(C(=O)N/N=C2\C(=O)Nc3ccccc32)c1` were 72.7 µM, 39.2 µM and 39.1 µM.
As to `O=C1Nc2ccc(F)cc2/C1=N/Nc1nc(-c2ccccc2)nc2ccccc12`, the concentration for half-maximal inhibition (IC50) in assay [14] came out at 1 µM.
In the case of `Cc1[nH]c(C(=O)N/N=C2\C(=O)Nc3ccc([N+](=O)[O-])cc32)c(C)c1C(=O)N/N=C1\C(=O)Nc2ccc([N+](=O)[O-])cc21`, the concentration for half-maximal inhibition (IC50) in assay [1] was 86.9 µM; in [2], over 100 µM; in [3], over 100 µM.
For `O=C1Nc2ccc(Cl)cc2/C1=N/N=C1\C(=O)N(c2ccccc2)c2ccccc21`, the IC50 in assay [15] came to 6.07 µM; in [16] it was 6.79 µM.
For the molecule `COc1ccc2c(c1)/C(=N/NC(=O)c1cncc(C(=O)N/N=C3\C(=O)Nc4ccc(OC)cc43)c1)C(=O)N2`, the figures for the IC50 in assay [1], in assay [2] and in assay [3] were 36.5 µM, 45.4 µM and 66.5 µM, respectively.
With `Cc1ccc2c(c1)/C(=N/NC(=O)N/N=C1\C(=O)Nc3ccc(C)cc31)C(=O)N2`, the 50% inhibitory concentration (IC50) in assay [17] came to 16 µM.
